# Source: PubChem BioAssay (several laboratories)
# Most compounds without a hit are left out; they make up all but 5.5% or so of the library.
# STAT1 inh – reduces IFN-gamma driven STAT1 reporter signal. NIH 3T3 STAT1-luciferase reporter, luminescence. inhibition, % at 5.5 µM. actives 0.35% (n = 200,000);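 active = inhibition above a set limit, the mean inhibition across all tested compounds plus 3 SD, cut at about 34% in these data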;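 note: 0% = IFN-gamma with DMSO and 100% = IFN-gamma with 300 µM nifuroxazide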
# STAT3 activator – STAT3 signaling activation | U3A cells, IL-6 STAT3-luciferase reporter, luminescence; 100% = signal with IL-6 EC80 alone | activation (% of control), % at 5.6 µM | actives 0.91% (n = 190,000) | AID 871;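 active = activation above the screen-wide mean of compound activation plus 3 SD, cut at about 130% in these data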;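 note: 0% = background luminescence of wells with medium and substrate only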
#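 Material: STAT1-lacking human U3A cells, STAT3 luciferase reporter | Benchmarks: IL-6-only wells as 100% reference | Probe or stimulus: IL-6 (33 ng/mL) | Timing: Compound 1 h, then IL-6 6 h at 37 °C | Detection: Luminescence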
# Cl transport mod – KCC2 (human) Cl- transport modulation. KCC2 cells, thallium flux FluoZin-2 fluorescence. AID 1456. actives 2.2% (n = 190,000). Q9H2X9. B-score of Tl+ flux slope (higher = more flux/activation; lower = inhibition) at 10 µM;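 active = thallium flux slope and its plate-corrected score both differing from the plate sample mean at a set confidence after two filtering rounds, in either direction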;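 note: slope of fluorescence scaled to starting intensity during 10 to 20 s after thallium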
# Target sequence (Q9H2X9 whole entry, looked up): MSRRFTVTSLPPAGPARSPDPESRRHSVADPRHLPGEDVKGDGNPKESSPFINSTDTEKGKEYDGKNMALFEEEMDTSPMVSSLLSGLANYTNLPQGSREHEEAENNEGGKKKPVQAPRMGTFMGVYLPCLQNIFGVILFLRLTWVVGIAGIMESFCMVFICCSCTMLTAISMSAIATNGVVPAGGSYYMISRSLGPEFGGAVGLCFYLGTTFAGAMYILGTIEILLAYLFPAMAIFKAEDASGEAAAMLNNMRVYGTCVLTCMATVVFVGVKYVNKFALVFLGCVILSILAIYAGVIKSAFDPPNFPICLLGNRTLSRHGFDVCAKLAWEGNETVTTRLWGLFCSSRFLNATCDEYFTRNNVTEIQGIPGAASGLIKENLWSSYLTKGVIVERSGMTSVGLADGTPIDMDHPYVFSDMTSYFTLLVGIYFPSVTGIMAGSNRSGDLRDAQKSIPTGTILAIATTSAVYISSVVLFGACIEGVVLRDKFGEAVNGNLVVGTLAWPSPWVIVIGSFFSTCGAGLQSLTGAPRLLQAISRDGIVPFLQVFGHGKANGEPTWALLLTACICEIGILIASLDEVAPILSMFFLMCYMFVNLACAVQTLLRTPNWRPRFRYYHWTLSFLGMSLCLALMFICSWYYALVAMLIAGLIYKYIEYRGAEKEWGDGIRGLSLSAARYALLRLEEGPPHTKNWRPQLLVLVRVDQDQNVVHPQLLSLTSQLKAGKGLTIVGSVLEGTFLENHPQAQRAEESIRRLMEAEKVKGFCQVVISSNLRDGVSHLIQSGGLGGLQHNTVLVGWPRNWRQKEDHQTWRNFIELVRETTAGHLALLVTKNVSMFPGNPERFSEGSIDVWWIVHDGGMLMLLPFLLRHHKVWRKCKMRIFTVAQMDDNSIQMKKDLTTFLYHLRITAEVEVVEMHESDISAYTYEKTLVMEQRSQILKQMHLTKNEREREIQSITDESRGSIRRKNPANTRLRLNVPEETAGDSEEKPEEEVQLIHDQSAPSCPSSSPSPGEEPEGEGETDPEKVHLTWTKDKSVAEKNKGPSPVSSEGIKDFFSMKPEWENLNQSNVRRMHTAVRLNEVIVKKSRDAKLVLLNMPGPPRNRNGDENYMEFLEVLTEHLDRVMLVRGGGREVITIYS
# HSV replic up – HSV replication enhancement | HSV replication augmentation in cells, fold increase | actives 0.005% (n = 220,000) | maximum fold increase | AID 1956; in the data active = maximum fold increase above about 1.5; inconclusive = no clear call, values can overlap the other calls; tested in PC3 cells
# STAT3 blocker – STAT3 signaling inhibition | U3A cells, IL-6 STAT3-luciferase reporter, luminescence; host cell line lacks STAT1 | inhibition, % at 5.5 µM | actives 0.89% (n = 190,000);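 active = inhibition above the mean inhibition across all screened compounds plus 3 SD, cut at about 44% in these data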;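 note: 0% = DMSO only wells and 100% = 100 µM nifuroxazide control wells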
# STAT1 act – STAT1 signaling activation. NIH 3T3 STAT1-luciferase reporter, IFN-gamma, luminescence; 100% = IFN-gamma alone, no compound. activation (% of control), % at 5.5 µM. actives 2.6% (n = 200,000);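 active = activation above the screen-wide mean activation plus 3 SD, cut at about 130% in these data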;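 note: raw ratio to IFN-gamma control signal so 100% means no change and 0% no light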
# KCC2 secondary – KCC2 (human) modulation, secondary assay; shares compounds with Cl transport mod; HEK293-KCC2, thallium flux, FluoZin2 fluorescence; hits give high values; normalised thallium flux (F/F0 slope) at 10 µM; actives 15% (n = 3,700);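 active = thallium flux slope above the same plate's solvent-only control mean plus 3 SD; inconclusive = the two replicate wells disagree; inactive = no significant difference from solvent-only control wells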
# KCC2 bumet counter – thallium flux despite bumetanide block in KCC2 cells, secondary assay 3 | shares compounds with Cl transport mod | HEK293-KCC2 + bumetanide/ouabain, thallium flux FluoZin2; hits give high values | normalized thallium flux at 10 µM | actives 49% (n = 3,700) | AID 1714;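 active = thallium entry rate above the same plate's blocked-transporter control wells by more than 3 SD; inconclusive = the two repeat wells disagree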;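 note: raw slope of fluorescence over initial fluorescence between 10 and 20 s after thallium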
# KCC2 secondary2 – confirmation of human KCC2 transport modulators | shares compounds with Cl transport mod | HEK293-KCC2, thallium flux FluoZin2 fluorescence; actives lie on both sides; F/F0 rise rate, 10–20 s post-thallium | normalized thallium flux at 10 µM | actives 23% (n = 3,700);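 active = thallium flux slope more than 3 SD above or below the plate's solvent-only control mean, mostly below; inconclusive = the two repeat wells disagreed; inactive = no significant shift from solvent-only controls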;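 note: raw slope with 0.1% DMSO as baseline and bumetanide as block control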
# HEK counter1 – counter-screen for KCC2 modulators: effect in parental HEK293 cells | thallium flux rate (normalised fluorescence) at 10 µM | actives 46% (n = 3,700) | thallium flux FluoZin2, ouabain; baseline-ratio fluorescence slope, 10–20 s after thallium | AID 1716 | shares compounds with Cl transport mod;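 active = thallium flux rate significantly above the same plate's solvent-only control wells, beyond their mean plus 3 SD; inconclusive = the two replicate wells gave conflicting results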
# KCC2 retest ouab – modulates human KCC2 on retest with ouabain; AID 1717; HEK293-KCC2, thallium flux FluoZin2 fluorescence; bidirectional: low = inhibitor, high = activator; shares compounds with Cl transport mod; actives 48% (n = 3,700); raw Tl+ flux slope (below DMSO = inhibition, above = activation) at 10 µM;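 active = thallium flux slope beyond 3 SD from same-plate DMSO control mean in most replicates, usually higher, sometimes lower; inconclusive = repeat tests gave conflicting results; inactive = no significant difference from controls in most replicates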;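 note: slope of initial-normalized fluorescence between seconds 10 and 20 after thallium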
# HEK counter2 – parental HEK flux effect, counter-screen 2 | shares compounds with Cl transport mod | thallium flux slope at 10 µM | HEK293 parental, thallium flux FluoZin-2 fluorescence slope | actives 33% (n = 3,700) | AID 1718;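 active = thallium flux slope above the same plate's solvent-control mean plus 3 SD in both duplicate wells; inconclusive = duplicate wells that disagreed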;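 note: run without ouabain in cells lacking the KCC2 cotransporter; slope of fluorescence scaled to its starting value between 10 and 20 s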
# Starred values were filed as active, the others as inactive; i = inactive; u = inconclusive; x = no result shown.
SMILES,STAT1 inh,STAT3 activator,Cl transport mod,HSV replic up,STAT3 blocker,STAT1 act,KCC2 secondary,KCC2 bumet counter,KCC2 secondary2,HEK counter1,KCC2 retest ouab,HEK counter2
O=C(COC(=O)/C=C/c1cccc(F)c1)Nc1ccccc1-c1ccccc1,8.3,101.2,0.00369,i,-3.8,92.6,x,x,x,x,x,x
Cc1cccc(-n2c(=S)[nH]c3sc4c(c3c2=O)CCc2ccccc2-4)c1,8.5,119.7,21.4*,i,-8.1,91.6,0.0197*,0.0463*,0.0354,0.0399*,0.0433*,0.0175*
Cc1ccc(C)c(/C=N/n2cc(-c3ccccc3)[nH]c2=S)c1,-6.8,109.8,20.8*,i,-6.3,108.1,0.013*,0.0474*,0.0349,0.0546*,0.0415*,0.0144*
O=C(CNc1ccc(Br)cc1)NNC1=NCCC1,-0.7,108.5,0.0204,i,-0.5,100.7,x,x,x,x,x,x
COCCNC(=S)N/N=C(\C)c1ccc(Cl)c(Cl)c1,-11.6,106.3,6.62*,i,-0.3,109.4,u,0.0319*,0.0355,u,0.0295*,u
O=C(Nc1nc2c(Cl)cccc2s1)c1ccc(Br)o1,8.4,88.2,x,i,19.2,92.3,u,0.0267*,0.0326,0.0342*,0.0309*,0.0136*
Cc1cccc(NC(=S)N/N=C/c2cccc(O)c2)c1C,x,x,0.981,i,x,x,x,x,x,x,x,x
O=C(N/N=C/c1ccc(-c2cccc(C(F)(F)F)c2)o1)c1ccccc1O,3.4,100.0,4.77*,i,2.2,97.0,0.00689,0.0287*,0.0326,0.0156*,u,0.0191*
CC12CCC(C(=O)Nc3nc4ccc(Br)cc4s3)(OC1=O)C2(C)C (centres undefined),-44.7,102.5,9.69*,i,2.9,137.9*,0.0052,0.04*,u,0.0166*,0.0349*,0.0216*
CNC(=S)N/N=C(\C)c1ccc(Cl)c(Cl)c1,-4.3,83.6,6.63*,i,24.0,100.9,0.00536,0.0324*,0.0376,0.0181*,0.0317*,0.0185*
OCCNC(=S)Nc1cc(Cl)cc(Cl)c1,x,x,x,i,x,x,x,x,x,x,x,x
CCCNC(=O)c1cc(-c2ccco2)on1,-21.3,103.2,0.0962,i,-0.1,119.7,x,x,x,x,x,x
S=C(NCCc1ccccc1)NN=C1CCCCCC1,-24.3,117.3,9.4*,i,-14.6,121.1,0.00759,0.016*,0.0354,u,u,0.012
CCOc1cc(/C=N\NC(=O)Cn2nnc3ccccc32)ccc1O,-6.5,107.0,-0.178,i,-5.9,104.4,x,x,x,x,x,x
Cc1cc(C)c2c(N)c(C(=O)N3CCc4ccccc4C3)sc2n1,-5.1,88.3,-2.2,i,15.8,103.7,x,x,x,x,x,x
COc1ccccc1NC(=O)C1CCCN(c2nc(C)cc(C)n2)C1 (centres undefined),11.8,94.4,-0.722,i,9.8,94.2,x,x,x,x,x,x
C=C(C)COc1ccc(-c2[nH]ncc2-c2ccc(OC)cc2)c(O)c1,x,x,0.981,i,x,x,x,x,x,x,x,x
